# Measured values: ChEMBL document CHEMBL1127319, “CNAD: a potent and specific inhibitor of alcohol dehydrogenase” (J Med Chem, 1994)
# B1: Alcohol dehydrogenase 1A (Homo sapiens), P07327 (protein)
# chain: MSTAGKVIKCKAAVLWELKKPFSIEEVEVAPPKAHEVRIKMVAVGICGTDDHVVSGTMVTPLPVILGHEAAGIVESVGEGVTTVKPGDKVIPLAIPQCGKCRICKNPESNYCLKNDVSNPQGTLQDGTSRFTCRRKPIHHFLGISTFSQYTVVDENAVAKIDAASPLEKVCLIGCGFSTGYGSAVNVAKVTPGSTCAVFGLGGVGLSAIMGCKAAGAARIIAVDINKDKFAKAKELGATECINPQDYKKPIQEVLKEMTDGGVDFSFEVIGRLDTMMASLLCCHEACGTSVIVGVPPDSQNLSMNPMLLLTGRTWKGAILGGFKSKECVPKLVADFMAKKFSLDALITHVLPFEKINEGFDLLHSGKSIRTILMF
# Substrate: NC(=O)c1ccc[n+]([C@@H]2O[C@H](COP(=O)([O-])OP(=O)(O)OC[C@H]3O[C@@H](n4cnc5c(N)ncnc54)[C@H](O)[C@@H]3O)[C@@H](O)[C@H]2O)c1
# Assay: Michaelis-Menten constant against mammalian liver alcohol dehydrogenase (ADH)
# Details: Equus caballus
# Procedure, shortened: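 NAD is varied and the A340 increase from NADH formation is monitored (ε 6.22 mM-1 cm-1). Buffers differ by enzyme: ADH in 0.1 M phosphate, pH 8.0, with ethanol 1.2 mM; GDH in 0.1 M phosphate, pH 7.0, with 10 μM EDTA; LDH and MDH in 0.05 M Tris-HCl, pH 9.0. At least duplicate.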
protein,measurement,value
B1,Km,25 µM
